Experimental data published in ChEMBL document CHEMBL3407339, “A novel series of thiazolyl-pyrazoline derivatives: synthesis and evaluation of antifungal activity, cytotoxicity and genotoxicity” (Eur J Med Chem, 2015).
≈ marks a conversion by molar mass, not a printed value.

Key:
Salmonella typhimurium [1] = test: Mutagenicity in Salmonella typhimurium TA98 at 0.156 mg/ml after 48 hrs by AMES MPF assay in absence of Sprague-Dawley rat liver microsomal S9 fraction relative to baseline; type: toxicity, organism-based; conditions: salmonella enterica subsp. enterica serovar typhimurium
In short: (§1)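 Ames MPF fluctuation test with TA98/TA100. Overnight cultures (37 °C, 14–16 h) mixed with exposure medium; ±Aroclor-1254-induced rat liver S9 (final 4.5% v/v). Compounds in DMSO, 0.156–5 mg/mL. 90 min exposure at 37 °C, then indicator medium; 48 wells per concentration, 48 h at 37 °C, in triplicate. Yellow wells counted; fold induction over baseline (mean + 1 SD of zero-dose control).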

Salmonella typhimurium [2] = test: Mutagenicity in Salmonella typhimurium TA100 at 0.3125 mg/ml after 48 hrs by AMES MPF assay in absence of Sprague-Dawley rat liver microsomal S9 fraction relative to baseline; type: toxicity, organism-based; conditions: salmonella enterica subsp. enterica serovar typhimurium; in short: as §1
Fusarium solani = test: Antifungal activity against Fusarium solani NRRL 13414 after 72 hrs by broth microdilution assay; type: functional; conditions: NRRL 13414, 72 h
In short: (§2)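 Compounds dissolved in DMSO, diluted in sterile distilled water from 4 to 0.0039 mg/mL. Molds grown on PDA at 25 °C for 5 days, suspended in double-strength PDB at 10⁵ spores/mL. Incubated at 25 °C for 72 h; mycelial growth read under stereo microscope. MIC = lowest concentration inhibiting visible growth. Ketoconazole reference.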

Candida albicans = test: Antifungal activity against Candida albicans ATCC 90028 after 48 hrs by broth microdilution assay; type: functional; conditions: ATCC 90028, 48 h
In short: (§3)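 Broth microdilution of DMSO stocks serially diluted in sterile water (4 to 0.0039 mg/mL). Yeasts grown on SDA at 37 °C for 24 h, suspended in double-strength PDB at 10⁵ spores/mL. Incubated at 37 °C for 48 h, then sprayed with 0.5% aqueous TTC. MIC = lowest concentration inhibiting visible growth. Ketoconazole reference.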

Candida parapsilosis = test: Antifungal activity against Candida parapsilosis NRLL Y 12696 after 48 hrs by broth microdilution assay; type: functional; conditions: Lodderomyces parapsilosis, NRLL Y 12696, 48 h; in short: as §3
Salmonella typhimurium [3] = test: Mutagenicity in Salmonella typhimurium TA98 at 0.3125 mg/ml after 48 hrs by AMES MPF assay in absence of Sprague-Dawley rat liver microsomal S9 fraction relative to baseline; type: toxicity, organism-based; conditions: salmonella enterica subsp. enterica serovar typhimurium; in short: as §1
Salmonella typhimurium [4] = test: Mutagenicity in Salmonella typhimurium TA100 at 0.3125 mg/ml after 48 hrs by AMES MPF assay in presence of Sprague-Dawley rat liver microsomal S9 fraction relative to baseline; type: toxicity, organism-based; conditions: salmonella enterica subsp. enterica serovar typhimurium; in short: as §1
Salmonella typhimurium [5] = test: Mutagenicity in Salmonella typhimurium TA98 at 5 mg/ml after 48 hrs by AMES MPF assay in absence of Sprague-Dawley rat liver microsomal S9 fraction relative to baseline; type: toxicity, organism-based; conditions: salmonella enterica subsp. enterica serovar typhimurium; in short: as §1
Aspergillus parasiticus = test: Antifungal activity against Aspergillus parasiticus NRRL 465 after 72 hrs by broth microdilution assay; type: functional; conditions: NRRL 465, 72 h; in short: as §2
Candida tropicalis = test: Antifungal activity against Candida tropicalis NRLL Y 12968 after 48 hrs by broth microdilution assay; type: functional; conditions: NRLL Y 12968, 48 h; in short: as §3
[6] = Cytotoxicity against mouse NIH/3T3 cells after 24 hrs by XTT assay; type: cell-based; conditions: NIH3T3, 24 h
In short: (§4)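 A549 cells in RPMI and NIH/3T3 cells in DMEM, each with fetal calf serum, antibiotics and 7.5% NaHCO₃, at 37 °C, 5% CO₂. Seeded at 20,000 cells/well, 24 h, then compounds added in medium at 500–3.9 doses (final DMSO <0.1%) for 24 h. XTT read after 3 h at 480 nm (ref 680 nm). IC₅₀ by non-linear regression; triplicates; cisplatin control.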

Salmonella typhimurium [7] = test: Mutagenicity in Salmonella typhimurium TA98 at 1.25 mg/ml after 48 hrs by AMES MPF assay in presence of Sprague-Dawley rat liver microsomal S9 fraction relative to baseline; type: toxicity, organism-based; conditions: salmonella enterica subsp. enterica serovar typhimurium; in short: as §1
Salmonella typhimurium [8] = test: Mutagenicity in Salmonella typhimurium TA100 at 1.25 mg/ml after 48 hrs by AMES MPF assay in absence of Sprague-Dawley rat liver microsomal S9 fraction relative to baseline; type: toxicity, organism-based; conditions: salmonella enterica subsp. enterica serovar typhimurium; in short: as §1
Salmonella typhimurium [9] = test: Mutagenicity in Salmonella typhimurium TA100 at 2.5 mg/ml after 48 hrs by AMES MPF assay in absence of Sprague-Dawley rat liver microsomal S9 fraction relative to baseline; type: toxicity, organism-based; conditions: salmonella enterica subsp. enterica serovar typhimurium; in short: as §1
Salmonella typhimurium [10] = test: Mutagenicity in Salmonella typhimurium TA98 at 0.625 mg/ml after 48 hrs by AMES MPF assay in presence of Sprague-Dawley rat liver microsomal S9 fraction relative to baseline; type: toxicity, organism-based; conditions: salmonella enterica subsp. enterica serovar typhimurium; in short: as §1
Salmonella typhimurium [11] = test: Mutagenicity in Salmonella typhimurium TA100 at 5 mg/ml after 48 hrs by AMES MPF assay in presence of Sprague-Dawley rat liver microsomal S9 fraction relative to baseline; type: toxicity, organism-based; conditions: salmonella enterica subsp. enterica serovar typhimurium; in short: as §1
Salmonella typhimurium [12] = test: Mutagenicity in Salmonella typhimurium TA100 at 0.156 mg/ml after 48 hrs by AMES MPF assay in presence of Sprague-Dawley rat liver microsomal S9 fraction relative to baseline; type: toxicity, organism-based; conditions: salmonella enterica subsp. enterica serovar typhimurium; in short: as §1
Salmonella typhimurium [13] = test: Mutagenicity in Salmonella typhimurium TA100 at 5 mg/ml after 48 hrs by AMES MPF assay in absence of Sprague-Dawley rat liver microsomal S9 fraction relative to baseline; type: toxicity, organism-based; conditions: salmonella enterica subsp. enterica serovar typhimurium; in short: as §1
Salmonella typhimurium [14] = test: Mutagenicity in Salmonella typhimurium TA98 at 0.156 mg/ml after 48 hrs by AMES MPF assay in presence of Sprague-Dawley rat liver microsomal S9 fraction relative to baseline; type: toxicity, organism-based; conditions: salmonella enterica subsp. enterica serovar typhimurium; in short: as §1
Salmonella typhimurium [15] = test: Mutagenicity in Salmonella typhimurium TA98 at 0.625 mg/ml after 48 hrs by AMES MPF assay in absence of Sprague-Dawley rat liver microsomal S9 fraction relative to baseline; type: toxicity, organism-based; conditions: salmonella enterica subsp. enterica serovar typhimurium; in short: as §1
Salmonella typhimurium [16] = test: Mutagenicity in Salmonella typhimurium TA98 at 2.5 mg/ml after 48 hrs by AMES MPF assay in absence of Sprague-Dawley rat liver microsomal S9 fraction relative to baseline; type: toxicity, organism-based; conditions: salmonella enterica subsp. enterica serovar typhimurium; in short: as §1
Salmonella typhimurium [17] = test: Mutagenicity in Salmonella typhimurium TA98 at 2.5 mg/ml after 48 hrs by AMES MPF assay in presence of Sprague-Dawley rat liver microsomal S9 fraction relative to baseline; type: toxicity, organism-based; conditions: salmonella enterica subsp. enterica serovar typhimurium; in short: as §1
Salmonella typhimurium [18] = test: Mutagenicity in Salmonella typhimurium TA100 at 0.156 mg/ml after 48 hrs by AMES MPF assay in absence of Sprague-Dawley rat liver microsomal S9 fraction relative to baseline; type: toxicity, organism-based; conditions: salmonella enterica subsp. enterica serovar typhimurium; in short: as §1
Salmonella typhimurium [19] = test: Mutagenicity in Salmonella typhimurium TA98 at 0.3125 mg/ml after 48 hrs by AMES MPF assay in presence of Sprague-Dawley rat liver microsomal S9 fraction relative to baseline; type: toxicity, organism-based; conditions: salmonella enterica subsp. enterica serovar typhimurium; in short: as §1
[Candida] zeylanoides = Antifungal activity against Candida zeylanoides NRLL Y 1774 after 48 hrs by broth microdilution assay; type: functional; conditions: Dujonia zeylanoides, NRLL Y 1774, 48 h; in short: as §3
Aspergillus flavus = test: Antifungal activity against Aspergillus flavus NRRL 980 after 72 hrs by broth microdilution assay; type: functional; conditions: NRRL 980, 72 h; in short: as §2
Pichia kudriavzevii = test: Antifungal activity against Candida krusei NRLL Y 7179 after 48 hrs by broth microdilution assay; type: functional; conditions: NRLL Y 7179, 48 h; in short: as §3
Salmonella typhimurium [20] = test: Mutagenicity in Salmonella typhimurium TA98 at 5 mg/ml after 48 hrs by AMES MPF assay in presence of Sprague-Dawley rat liver microsomal S9 fraction relative to baseline; type: toxicity, organism-based; conditions: salmonella enterica subsp. enterica serovar typhimurium; in short: as §1
Aspergillus niger = test: Antifungal activity against Aspergillus niger ATCC 1094 after 72 hrs by broth microdilution assay; type: functional; conditions: ATCC 1094, 72 h; in short: as §2
Nakaseomyces glabratus = test: Antifungal activity against Candida glabrata clinical isolate after 48 hrs by broth microdilution assay; type: functional; in short: as §3
Salmonella typhimurium [21] = test: Mutagenicity in Salmonella typhimurium TA100 at 1.25 mg/ml after 48 hrs by AMES MPF assay in presence of Sprague-Dawley rat liver microsomal S9 fraction relative to baseline; type: toxicity, organism-based; conditions: salmonella enterica subsp. enterica serovar typhimurium; in short: as §1
A549 = test: Antiproliferative activity against human A549 cells after 24 hrs by XTT assay; type: functional, cell-based; conditions: A549, 24 h; in short: as §4
Salmonella typhimurium [22] = test: Mutagenicity in Salmonella typhimurium TA100 at 0.625 mg/ml after 48 hrs by AMES MPF assay in presence of Sprague-Dawley rat liver microsomal S9 fraction relative to baseline; type: toxicity, organism-based; conditions: salmonella enterica subsp. enterica serovar typhimurium; in short: as §1
Salmonella typhimurium [23] = test: Mutagenicity in Salmonella typhimurium TA100 at 2.5 mg/ml after 48 hrs by AMES MPF assay in presence of Sprague-Dawley rat liver microsomal S9 fraction relative to baseline; type: toxicity, organism-based; conditions: salmonella enterica subsp. enterica serovar typhimurium; in short: as §1
Salmonella typhimurium [24] = test: Mutagenicity in Salmonella typhimurium TA100 at 0.625 mg/ml after 48 hrs by AMES MPF assay in absence of Sprague-Dawley rat liver microsomal S9 fraction relative to baseline; type: toxicity, organism-based; conditions: salmonella enterica subsp. enterica serovar typhimurium; in short: as §1
Salmonella typhimurium [25] = test: Mutagenicity in Salmonella typhimurium TA98 at 1.25 mg/ml after 48 hrs by AMES MPF assay in absence of Sprague-Dawley rat liver microsomal S9 fraction relative to baseline; type: toxicity, organism-based; conditions: salmonella enterica subsp. enterica serovar typhimurium; in short: as §1

Q: With `Fc1ccc(C2CC(c3ccc(Cl)s3)=NN2c2nc(-c3ccccc3)cs2)cc1` (stereo unspecified) as the molecule, how does the “fold change (FC)” value (Salmonella typhimurium [1]) read?
A: 0

Q: And the “fold change (FC)” value (Salmonella typhimurium [2])?
A: 0.32

Q: What about the MIC (Fusarium solani) of the same molecule?
A: 250 µg/mL (≈ 568 µM)

Q: What about the MIC (Candida albicans) of the same molecule?
A: 250 µg/mL (≈ 568 µM)

Q: What about the MIC (Candida parapsilosis) of the same molecule?
A: 250 µg/mL (≈ 568 µM)

Q: And the “fold change (FC)” value (Salmonella typhimurium [3])?
A: 0

Q: And the “fold change (FC)” value (Salmonella typhimurium [4])?
A: 3.23

Q: What about the “fold change (FC)” value (Salmonella typhimurium [5]) of the same molecule?
A: 0.67

Q: And the MIC (Aspergillus parasiticus)?
A: 250 µg/mL (≈ 568 µM)

Q: What about the MIC (Candida tropicalis) of the same molecule?
A: 250 µg/mL (≈ 568 µM)

Q: And the IC50 [6]?
A: > 500 µg/mL

Q: And the “fold change (FC)” value (Salmonella typhimurium [7])?
A: 0.68

Q: And the “fold change (FC)” value (Salmonella typhimurium [8])?
A: 1.28

Q: And the “fold change (FC)” value (Salmonella typhimurium [9])?
A: 2.88

Q: And the “fold change (FC)” value (Salmonella typhimurium [10])?
A: 1.08

Q: What about the “fold change (FC)” value (Salmonella typhimurium [11]) of the same molecule?
A: 4.38

Q: And the “fold change (FC)” value (Salmonella typhimurium [12])?
A: 1.85

Q: What about the “fold change (FC)” value (Salmonella typhimurium [13]) of the same molecule?
A: 0.96

Q: And the “fold change (FC)” value (Salmonella typhimurium [14])?
A: 1.63

Q: And the “fold change (FC)” value (Salmonella typhimurium [15])?
A: 0.67

Q: What about the “fold change (FC)” value (Salmonella typhimurium [16]) of the same molecule?
A: 0

Q: What about the “fold change (FC)” value (Salmonella typhimurium [17]) of the same molecule?
A: 0.27

Q: And the “fold change (FC)” value (Salmonella typhimurium [18])?
A: 0

Q: What about the “fold change (FC)” value (Salmonella typhimurium [19]) of the same molecule?
A: 0.68

Q: What about the MIC ([Candida] zeylanoides) of the same molecule?
A: 250 µg/mL (≈ 568 µM)

Q: What about the MIC (Aspergillus flavus) of the same molecule?
A: 125 µg/mL (≈ 284 µM)

Q: What about the MIC (Pichia kudriavzevii) of the same molecule?
A: 250 µg/mL (≈ 568 µM)

Q: And the “fold change (FC)” value (Salmonella typhimurium [20])?
A: 0.41

Q: And the MIC (Aspergillus niger)?
A: 250 µg/mL (≈ 568 µM)

Q: What about the MIC (Nakaseomyces glabratus) of the same molecule?
A: 125 µg/mL (≈ 284 µM)

Q: What about the “fold change (FC)” value (Salmonella typhimurium [21]) of the same molecule?
A: 4.62

Q: What about the IC50 (A549) of the same molecule?
A: > 500 µg/mL

Q: And the “fold change (FC)” value (Salmonella typhimurium [22])?
A: 2.77

Q: What about the “fold change (FC)” value (Salmonella typhimurium [23]) of the same molecule?
A: 3.46

Q: What about the “fold change (FC)” value (Salmonella typhimurium [24]) of the same molecule?
A: 0.96

Q: And the “fold change (FC)” value (Salmonella typhimurium [25])?
A: 0
